# Screening data (PubChem)
# The list is a sample of the results.
# Apaf-1 act: activators of human Apaf-1 apoptosome, primary screen, biochemical, DEVD-Rh110 fluorescence, uHTS; activity change, negative = activation, % at 20 µM; AID 489031, 2010; Apaf-1 apoptosome caspase-3 activation; hits give low values; 330,000 compounds, 0.31% hits; Apoptotic protease-activating factor 1 (Homo sapiens), O14727;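 active = activity change at or below -40% at 20 µM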
#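 Material: reconstituted apoptosome of Apaf-1, cytochrome c, caspase-9, procaspase-3; times: 30 min preincubation, 50 min reaction, room temperature; measured by: fluorescence, 540 nm emission, 480 nm excitation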
# Rh110 act interf: Rh110 fluorescence interference by putative Apaf-1 activators, confirmation, artefact control for Apaf-1 activator project, biochemical, 20 µM; 980 tested, under 10 active; shares compounds with Apaf-1 act; quenched caspase reaction, Ex480/Em540; fluorescence interference (activity change), % at 20 µM, hits read low; AID 504616, 2011;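 active = mean activity change at or below -40% when tested at 20 µM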
# Apaf-1 act conf: Apaf-1 activators, single-dose retest, confirmation, biochemical, fluorescence, DEVD-Rh110, 20 µM | shares compounds with Apaf-1 act | reconstituted apoptosome caspase-3 activity; hits give low values | activity change, negative = activation, % at 20 µM | 980 compounds, 5% hits | AID 504617, 2011;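 active = mean activity change at or below -40%, meaning activation of 40% or more, at 20 µM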
# Apaf1 act interf: fluorescence interference of Apaf-1 activator hits, dose response, artefact control for Apaf-1 activator project. shares compounds with Apaf-1 act. 55 tested, under 10 active. fluorescence interference counterscreen, Apaf-1 activator assay. AID 588592, 2011. EC50, µM; call rule not given here
# The depositor's hits bear a star; . = no result shown.
SMILES,Apaf-1 act,Rh110 act interf,Apaf-1 act conf,others
COC(=O)c1c(NC(=O)c2ccc(OC(C)C)cc2)sc2c1CC(C)(C)NC2(C)C,53.4,.,.,
O=C1C(NS(=O)(=O)c2cccs2)=C(N2CCN(Cc3ccccc3)CC2)C(=O)c2ccccc21,51.0,.,.,
COc1cccc(NC(=S)NC(=O)c2cncc(Br)c2)c1,-318.0*,-0.6,10.1,
CC1CCN(S(=O)(=O)c2ccc3c4c2CC(=O)N4CC(C)S3)CC1 (stereo unspecified),94.4,.,.,
CCc1ccc2[nH]c(C(=O)Nc3ccc(Br)c(C)n3)cc2c1,-483.9*,2.8,13.3,
COc1cccc(NC(=O)C2CCCO2)c1 (stereo unspecified),-114.4*,9.7,13.3,
COc1ccc(CNC[C@@H](CCCCN(C)Cc2ccc(OC)cc2)N2C[C@H](c3ccccc3)N(CCc3ccc(Cl)c(Cl)c3)C(=O)C2=O)cc1,49.3,.,.,
COc1ccc(-c2csc(-c3ccc(O)cc3)n2)cc1,-115.7*,8.4,4.5,
Cc1c(C(=O)c2ccc(F)cc2F)c2ccccn2c1CCC#N,62.7,.,.,
COc1cc2[nH]c(=O)n(Cc3ccc(C(=O)NC4CCCC4)cc3)c(=O)c2cc1OC,-52.8*,6.7,3.4,
CCN1/C(=C/C(C)=C/c2sc3ccccc3[n+]2CC)Sc2ccccc21,52.7,.,.,
COc1ccccc1-c1ccc(=O)n(CC(=O)NCC2CCCO2)n1 (stereo unspecified),-50.0*,-1.0,6.9,
CCCC[n+]1ccn(C2=C([O-])c3ccccc3C(=O)/C2=N\S(=O)(=O)c2ccccc2)c1,59.0,.,.,
S=C(Nc1ccc(N2CCOCC2)cc1)Nc1ccc2nc(-c3ccco3)c(-c3ccco3)nc2c1,41.3,.,.,
S=C(NCc1ccc2c(c1)OCO2)Nc1ccc2nsnc2c1,61.6,.,.,
Cc1nn(-c2ccccc2)c2c1C(c1ccccc1)C(C#N)=C(N)O2 (stereo unspecified),96.5,.,.,
COc1ccc(OCc2cc(C(=O)N3CCC(OC)CC3)no2)c2ccccc12,49.3,.,.,
CN(C)CCC(c1ccccc1)c1ccccn1 (stereo unspecified),-2.9,.,.,
Cc1cc(C)c2nc(N(CCN(C)C)C(=O)c3ccc(S(=O)(=O)N(C)CC4CCCO4)cc3)sc2c1 (stereo unspecified),48.7,.,.,
COc1cccc(N2CCN(C(=O)c3ccc(=O)oc3)CC2C)c1 (stereo unspecified),-331.5*,-7.1,8.7,
Cc1cc(F)c(F)c(C(=O)N2CCCCC2C)c1Cl (stereo unspecified),-115.7*,4.4,17.7,
CCCCCCN(C(=O)CCCCCN1C(=O)NC(c2ccc(-c3ccccc3)cc2)C(C(=O)OCc2ccccc2)=C1C)C(C(=O)NCCCC)c1cccc(C(=O)OC)c1 (stereo unspecified),79.0,.,.,
CCOC(CNc1ncnc2c1cnn2C)OCC,-142.7*,-0.4,6.2,
N#C/C(=C\c1ccc(OCc2ccc(Cl)cc2)cc1)C(=O)Nc1cccc(C(=O)O)c1,-202.4*,13.1,-71.2*,Apaf1 act interf=>100
CCN1C(=NCCc2ccccn2)N[C@@H](c2cccc(C(F)(F)F)c2)C(C(=O)OC)=C1C,-114.4*,12.7,9.1,
SMILES,Apaf-1 act,Rh110 act interf,Apaf-1 act conf,others
Cc1ccc(C2(C)NC(=O)N(CC(=O)Nc3ccc4[nH]c(=O)[nH]c4c3)C2=O)cc1 (stereo unspecified),-58.2*,11.7,-4.7,
NCCCS(=O)(=O)O,-3.6,.,.,
Cc1cc(SCC(=O)N/N=C/c2ccc(O)c(O)c2O)c(C)cc1Br,48.9,.,.,
Cc1nnc(N/N=C/c2cccc(OCc3ccc(Cl)c(Cl)c3)c2)n1N,77.1,.,.,
COc1ccc(C2C(C#N)=C(N)Oc3n[nH]c(-c4ccccn4)c32)c(OC)c1OC (stereo unspecified),-508.1*,7.2,18.8,
O=C1c2ccccc2-c2onc3ccc(NCc4ccco4)c1c23,69.3,.,.,
Cc1cccc(C)c1NC(=O)CSCC(=O)c1ccc(O)c(O)c1,-160.9*,12.8,13.1,
Cc1cccc(/C=N/NC(=O)C(C)Nc2cccc3ccccc23)n1 (stereo unspecified),90.9,.,.,
Cc1cccc(N2CCN(C(=O)c3ccc4nc(-c5ccco5)c(-c5ccco5)nc4c3)CC2C)c1 (stereo unspecified),60.1,.,.,
CC(C)[N+]1(C)[C@@H]2CC[C@H]1CC(OC(=O)C(CO)c1ccccc1)C2 (stereo partly specified),-5.4,.,.,
COc1cc2ccccc2cc1C(=O)Nc1sc2c(c1C(N)=O)CCN(C(C)C)C2,51.2,.,.,
Nc1cccc2cnccc12,66.5,.,.,
O=C(/C=C/c1ccc(O)c(O)c1)O[C@@H]1C[C@](O)(C(=O)O)C[C@@H](O)[C@H]1O,-3.1,.,.,
COc1ccc(N2CCN(C(c3cc(OC)ccc3OC)c3nnnn3Cc3ccco3)CC2)cc1 (stereo unspecified),-258.1*,6.7,13.2,
O=C1c2ccccc2C(=O)C1(O)O,68.0,.,.,
Cc1cc2cc(CNC(=S)Nc3ccc(OC(F)(F)F)cc3)ccc2n1C,59.1,.,.,
COc1ccc2nc3cc(Cl)ccc3c(Nc3cc(CN4CCCC4)c(O)c(CN4CCCC4)c3)c2n1,62.4,.,.,
CCSCCC(NC1=CC(=O)CC(C)(C)C1)C(=O)O (stereo unspecified),48.7,.,.,
COC(=O)CCC(=O)OC1(C)C(=O)C2=CN(CCCCO)C(c3ccc(OC)cc3)=CC2=C(Br)C1=O (stereo unspecified),80.2,.,.,
COc1ccc(C(CCN2CCOCC2)c2c(OC)cc(OC)c3c(-c4ccccc4)cc(=O)oc23)cc1 (stereo unspecified),52.9,.,.,
N#Cc1c2c(c(-n3cnc4ccccc43)n3c1nc1ccccc13)CCC2,44.9,.,.,
CCOc1cccc(CNc2ccc(O)cc2)c1OCc1ccccc1Cl,96.7,.,.,
Cc1oc2c(c1C(=O)N1CCC(C)CC1)C(=O)c1ccccc1C2=O,41.5,.,.,
Cc1ccc(C2(c3noc(CN(C)CC4CCCCO4)n3)CCCC2)cc1 (stereo unspecified),-412.7*,19.1,17.5,
COc1ccc(OC)c2c1C(=O)c1ccccc1C2=O,63.3,.,.,
SMILES,Apaf-1 act,Rh110 act interf,Apaf-1 act conf,others
O=c1[nH]c(C2CCCN(S(=O)(=O)c3ccccc3F)C2)nc2c1nnn2Cc1ccccc1Cl (stereo unspecified),41.2,.,.,
COC(=O)Nc1nnc(COc2ccccc2)s1,-572.6*,6.3,11.1,
O=C(c1cccc(S(=O)(=O)N2CCN(c3ccc(F)cc3)CC2)c1)N1CCCCCCC1,41.8,.,.,
O=C(Nc1ccccc1)c1ccc2nc(-c3ccco3)c(-c3ccco3)nc2c1,60.0,.,.,
Cc1ccc(C)c(N2CCN(S(=O)(=O)c3cn(C)cn3)CC2)c1,-77.7*,-4.0,7.7,
O=C1C(Nc2ccccc2)=C(N2CCCCC2)C(=O)c2ccccc21,93.1,.,.,
COc1cccc2cc(C(=O)NCc3ccc(Cl)cc3)c(=N)oc12,41.6,.,.,
c1ccc(CN(CC2=NCCN2)c2ccccc2)cc1,-4.3,.,.,
CCOC(=O)N1CCN(c2ccc([N+](=O)[O-])cc2)CC1,-141.8*,7.2,5.1,
O=C(COc1ccccc1)N1CCN=C1SCc1ccc(F)cc1,56.4,.,.,
